Laboratory results taken from ChEMBL document CHEMBL5126644, “Synthesis and Structural Characterization of Novel Trihalo-sulfone Inhibitors of WNK1” (ACS Med Chem Lett, 2022).
Activity calls are given as the source filed them. The calls are words filed in the database; no cut-off is given here.

How the values were obtained:
[1] = molecular target: T1, Serine/threonine-protein kinase WNK1 (Homo sapiens, UniProt Q9H4A3); assay: Inhibition of TEV cleavage site-fused His6-tagged WNK1 (194 to 483 residues) (unknown origin) expressed in Rosetta (DE3) cells using GST-OSR1(314 to 344) peptide as substrate incubated for 2 hrs by kinase-glo luminescence assay
Target sequence in this assay (Q9H4A3 whole entry, the tested form may be a part): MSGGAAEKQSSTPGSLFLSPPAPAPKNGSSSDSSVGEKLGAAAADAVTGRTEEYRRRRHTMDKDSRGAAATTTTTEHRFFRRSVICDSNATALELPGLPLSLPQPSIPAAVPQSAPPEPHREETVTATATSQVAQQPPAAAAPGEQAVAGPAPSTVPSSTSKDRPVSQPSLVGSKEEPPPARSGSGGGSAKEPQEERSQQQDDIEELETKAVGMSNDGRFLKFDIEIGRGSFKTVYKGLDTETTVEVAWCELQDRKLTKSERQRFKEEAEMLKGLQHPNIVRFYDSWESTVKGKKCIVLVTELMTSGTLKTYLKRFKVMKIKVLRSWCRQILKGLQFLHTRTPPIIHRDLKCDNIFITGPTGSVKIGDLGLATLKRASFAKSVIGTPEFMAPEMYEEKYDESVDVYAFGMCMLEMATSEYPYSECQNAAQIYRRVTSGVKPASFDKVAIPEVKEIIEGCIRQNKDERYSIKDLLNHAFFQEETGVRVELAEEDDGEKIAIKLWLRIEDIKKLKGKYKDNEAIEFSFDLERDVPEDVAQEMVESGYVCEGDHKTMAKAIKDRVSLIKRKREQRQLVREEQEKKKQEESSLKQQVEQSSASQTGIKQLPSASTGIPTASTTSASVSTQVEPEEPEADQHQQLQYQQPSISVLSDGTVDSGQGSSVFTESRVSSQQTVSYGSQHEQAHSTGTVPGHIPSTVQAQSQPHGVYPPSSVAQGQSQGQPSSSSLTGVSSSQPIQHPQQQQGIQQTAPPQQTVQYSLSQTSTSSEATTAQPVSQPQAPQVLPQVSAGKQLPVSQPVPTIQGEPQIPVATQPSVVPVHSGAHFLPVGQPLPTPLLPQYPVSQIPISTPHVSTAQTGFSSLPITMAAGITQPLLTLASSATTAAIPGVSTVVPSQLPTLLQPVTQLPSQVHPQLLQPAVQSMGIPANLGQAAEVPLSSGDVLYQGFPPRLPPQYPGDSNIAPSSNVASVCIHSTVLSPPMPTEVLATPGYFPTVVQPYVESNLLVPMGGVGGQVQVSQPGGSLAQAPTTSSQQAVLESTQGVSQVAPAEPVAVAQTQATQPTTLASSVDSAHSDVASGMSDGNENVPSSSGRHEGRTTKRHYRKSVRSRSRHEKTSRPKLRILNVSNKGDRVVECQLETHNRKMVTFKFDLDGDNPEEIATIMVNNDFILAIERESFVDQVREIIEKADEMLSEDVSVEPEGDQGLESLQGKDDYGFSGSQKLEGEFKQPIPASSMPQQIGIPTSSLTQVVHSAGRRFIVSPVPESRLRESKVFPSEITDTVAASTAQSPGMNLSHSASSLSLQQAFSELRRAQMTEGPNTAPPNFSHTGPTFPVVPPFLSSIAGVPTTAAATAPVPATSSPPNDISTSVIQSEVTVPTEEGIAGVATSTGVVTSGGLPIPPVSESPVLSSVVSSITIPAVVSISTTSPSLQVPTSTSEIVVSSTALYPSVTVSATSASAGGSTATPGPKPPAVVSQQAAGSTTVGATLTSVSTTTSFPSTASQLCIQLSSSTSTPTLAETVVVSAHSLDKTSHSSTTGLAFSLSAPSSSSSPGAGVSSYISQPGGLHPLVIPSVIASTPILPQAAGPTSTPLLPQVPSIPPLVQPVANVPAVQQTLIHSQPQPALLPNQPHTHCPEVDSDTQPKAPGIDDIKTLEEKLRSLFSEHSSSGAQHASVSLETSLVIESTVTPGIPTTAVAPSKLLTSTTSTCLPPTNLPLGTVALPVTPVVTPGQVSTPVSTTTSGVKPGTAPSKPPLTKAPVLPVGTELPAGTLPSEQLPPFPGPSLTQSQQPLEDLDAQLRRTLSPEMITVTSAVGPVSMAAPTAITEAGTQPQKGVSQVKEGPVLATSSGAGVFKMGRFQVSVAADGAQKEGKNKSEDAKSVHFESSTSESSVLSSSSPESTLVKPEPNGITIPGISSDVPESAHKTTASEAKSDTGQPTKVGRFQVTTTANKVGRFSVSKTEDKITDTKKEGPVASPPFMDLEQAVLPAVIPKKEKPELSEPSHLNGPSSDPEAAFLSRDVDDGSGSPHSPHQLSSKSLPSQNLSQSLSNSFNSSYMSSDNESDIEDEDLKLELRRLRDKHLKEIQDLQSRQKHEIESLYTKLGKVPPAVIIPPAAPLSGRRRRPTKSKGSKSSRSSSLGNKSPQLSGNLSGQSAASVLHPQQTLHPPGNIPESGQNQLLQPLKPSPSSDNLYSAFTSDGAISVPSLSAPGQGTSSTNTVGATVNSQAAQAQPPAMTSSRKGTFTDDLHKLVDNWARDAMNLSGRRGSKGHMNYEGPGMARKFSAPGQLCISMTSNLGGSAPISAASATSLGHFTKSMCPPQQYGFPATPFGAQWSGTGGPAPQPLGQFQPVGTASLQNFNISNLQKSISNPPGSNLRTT

[2] = molecular target: T1, Serine/threonine-protein kinase WNK1; assay: Inhibition of TEV cleavage site-fused His6-tagged WNK1 (194 to 483 residues) (unknown origin) expressed in Rosetta (DE3) cells using GST-OSR1(314 to 344) peptide as substrate measured after 30 mins by [gamma-32P]-ATP based liquid scintillation counting analysis; assay type: biochemical
In short: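 Radiometric kinase assay using [γ-32P]ATP at low enzyme concentration. It was chosen over the luminescence format for more precise IC50 determination.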
Target sequence in this assay (Q9H4A3 whole entry, the tested form may be a part): as above

[3] = molecular target: T1, Serine/threonine-protein kinase WNK1; assay: Inhibition of WNK1 in human MDA-MB-231 cells assessed as reduction in OSR1 phosphorylation measured after 24 hrs by Western blot analysis; assay type: cell-based
In short: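 Endogenous OSR1 phosphorylation was measured in MDA-MB-231 breast cancer cells. Experiments were run in triplicate, and an IC50 was derived from the phosphorylation read-out.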
Target sequence in this assay (Q9H4A3 whole entry, the tested form may be a part): as above

MDA-MB-231 = assay: Cytotoxicity against human MDA-MB-231 cells assessed as cell viability up to 12 uM measured after 24 hrs; assay type: toxicity, cell-based; details: mda-mb-231, 24 h
[4] = molecular target: T1, Serine/threonine-protein kinase WNK1; assay: Inhibition of WNK1 (unknown origin) at 10 uM relative to control
Target sequence in this assay (Q9H4A3 whole entry, looked up, the tested form may be a part): as the sequence (Q9H4A3 whole entry, the tested form may be a part) above

[5] = molecular target: Serine/threonine-protein kinase WNK3 (Homo sapiens) (UniProt Q9BYP7); assay: Inhibition of WNK3 (unknown origin) at 10 uM relative to control
Serine/threonine-protein kinase WNK3 (Homo sapiens), sequence (Q9BYP7 whole entry, the tested form may be a part): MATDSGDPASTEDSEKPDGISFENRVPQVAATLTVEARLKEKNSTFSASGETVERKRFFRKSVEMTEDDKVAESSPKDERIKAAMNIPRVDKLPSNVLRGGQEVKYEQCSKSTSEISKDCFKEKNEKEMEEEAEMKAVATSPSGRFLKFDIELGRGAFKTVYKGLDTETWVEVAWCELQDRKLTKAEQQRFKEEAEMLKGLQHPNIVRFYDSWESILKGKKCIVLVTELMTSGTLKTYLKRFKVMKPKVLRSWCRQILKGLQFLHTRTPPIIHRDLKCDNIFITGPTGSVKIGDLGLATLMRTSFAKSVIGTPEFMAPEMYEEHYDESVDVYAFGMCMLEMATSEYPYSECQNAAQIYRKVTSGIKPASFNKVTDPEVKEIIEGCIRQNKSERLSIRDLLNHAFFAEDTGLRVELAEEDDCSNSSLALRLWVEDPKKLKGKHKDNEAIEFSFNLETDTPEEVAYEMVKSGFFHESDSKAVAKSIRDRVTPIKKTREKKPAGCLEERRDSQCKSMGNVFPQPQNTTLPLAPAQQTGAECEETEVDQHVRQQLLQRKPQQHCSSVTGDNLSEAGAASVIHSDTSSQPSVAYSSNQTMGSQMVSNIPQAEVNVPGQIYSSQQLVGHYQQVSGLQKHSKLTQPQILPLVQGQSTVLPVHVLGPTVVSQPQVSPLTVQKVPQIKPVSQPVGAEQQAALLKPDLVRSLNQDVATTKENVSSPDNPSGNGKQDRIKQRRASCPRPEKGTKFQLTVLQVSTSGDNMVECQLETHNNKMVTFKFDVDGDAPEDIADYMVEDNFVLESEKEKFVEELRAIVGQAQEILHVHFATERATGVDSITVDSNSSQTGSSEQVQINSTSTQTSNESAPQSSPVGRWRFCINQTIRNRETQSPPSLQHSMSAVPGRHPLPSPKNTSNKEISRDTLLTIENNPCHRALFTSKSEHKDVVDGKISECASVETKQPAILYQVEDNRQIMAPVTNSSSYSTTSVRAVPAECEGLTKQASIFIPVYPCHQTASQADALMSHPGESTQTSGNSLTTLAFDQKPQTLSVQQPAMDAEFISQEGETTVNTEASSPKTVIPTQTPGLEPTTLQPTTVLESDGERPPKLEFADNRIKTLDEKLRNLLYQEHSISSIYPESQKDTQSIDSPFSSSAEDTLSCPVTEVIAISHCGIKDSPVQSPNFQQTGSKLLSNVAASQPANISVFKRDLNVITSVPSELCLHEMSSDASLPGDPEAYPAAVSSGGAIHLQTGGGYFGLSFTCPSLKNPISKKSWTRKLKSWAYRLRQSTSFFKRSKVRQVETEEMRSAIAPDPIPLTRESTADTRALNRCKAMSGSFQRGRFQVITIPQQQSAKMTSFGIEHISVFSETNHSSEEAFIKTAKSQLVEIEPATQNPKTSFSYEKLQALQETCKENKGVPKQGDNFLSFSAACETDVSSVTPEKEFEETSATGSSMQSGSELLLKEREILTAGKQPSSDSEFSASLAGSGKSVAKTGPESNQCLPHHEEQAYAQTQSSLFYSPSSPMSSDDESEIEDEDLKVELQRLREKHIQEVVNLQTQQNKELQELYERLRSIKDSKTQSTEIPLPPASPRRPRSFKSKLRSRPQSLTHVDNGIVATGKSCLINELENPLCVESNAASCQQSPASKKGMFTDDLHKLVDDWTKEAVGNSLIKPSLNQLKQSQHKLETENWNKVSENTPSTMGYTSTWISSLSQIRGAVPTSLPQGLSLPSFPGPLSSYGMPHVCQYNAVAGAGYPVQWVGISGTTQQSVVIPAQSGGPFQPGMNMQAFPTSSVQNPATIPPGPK

Homo sapiens = organism: Homo sapiens; assay: Selectivity ratio of IC50 for WNK3 (118 to 409 residues) (unknown origin) expressed in Escherichia coli BL21 DE3 to IC50 for TEV cleavage site-fused His6-tagged WNK1 (194 to 483 residues) (unknown origin) expressed in Rosetta (DE3) cells
[6] = molecular target: Serine/threonine-protein kinase WNK2 (Homo sapiens) (UniProt Q9Y3S1); assay: Inhibition of WNK2 (unknown origin) at 10 uM relative to control
[7] = molecular target: Mitogen-activated protein kinase 9 (Homo sapiens) (UniProt P45984); assay: Inhibition of JNK2 (unknown origin) at 10 uM
[8] = molecular target: Mitogen-activated protein kinase 10 (Homo sapiens) (UniProt P53779); assay: Inhibition of JNK3 (unknown origin) at 10 uM
Mitogen-activated protein kinase 10 (Homo sapiens), sequence (P53779 whole entry): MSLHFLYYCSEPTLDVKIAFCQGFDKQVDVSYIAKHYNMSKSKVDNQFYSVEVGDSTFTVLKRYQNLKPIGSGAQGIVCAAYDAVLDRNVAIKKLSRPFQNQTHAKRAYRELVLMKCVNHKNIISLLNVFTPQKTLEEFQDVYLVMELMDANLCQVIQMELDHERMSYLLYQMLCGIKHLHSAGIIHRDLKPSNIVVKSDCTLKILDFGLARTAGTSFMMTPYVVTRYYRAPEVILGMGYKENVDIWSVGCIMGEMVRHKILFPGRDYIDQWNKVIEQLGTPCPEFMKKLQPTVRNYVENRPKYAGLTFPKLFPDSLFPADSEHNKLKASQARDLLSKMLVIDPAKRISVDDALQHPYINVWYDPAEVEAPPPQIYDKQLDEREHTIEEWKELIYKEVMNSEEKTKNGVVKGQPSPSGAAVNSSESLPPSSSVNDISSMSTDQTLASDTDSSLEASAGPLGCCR

| SMILES | IC50 [1] [µM] | IC50 [2] [µM] | also measured |
| --- | --- | --- | --- |
| O=S(=O)(c1ccc(NC2CCCCC2)cc1)C(Cl)(Cl)Br | > 1000 | – | – |
| CN1CCN(c2ccc(S(=O)(=O)C(Cl)(Cl)Br)cc2[N+](=O)[O-])CC1 | > 1000 | – | – |
| O=[N+]([O-])c1ccccc1NC1CCCCC1 | > 1000 | – | – |
| O=[N+]([O-])c1cc(S(=O)(=O)C(Cl)Cl)ccc1NC1CCCCC1 | > 1000 | – | – |
| O=[N+]([O-])c1cc(S(=O)(=O)C(F)(F)F)ccc1NC1CCCCC1 | > 1000 | > 1000 | – |
| CS(=O)(=O)c1ccc(NC2CCCCC2)c([N+](=O)[O-])c1 | > 1000 | – | – |
| O=[N+]([O-])c1cc(S(=O)(=O)C(Cl)(Cl)Br)ccc1NC1CCCC1 | 93 | 6.5 | – |
| O=[N+]([O-])c1cc(S(=O)(=O)C(Cl)(Cl)Br)ccc1NCc1ccco1 | 15 | 5 | – |
| O=[N+]([O-])c1cc(S(=O)(=O)C(Cl)(Cl)Br)ccc1Nc1ccccc1 | 76 | 7.2 | – |
| CCS(=O)(=O)c1ccc(NC2CCCCC2)c([N+](=O)[O-])c1 | > 1000 | – | – |
| O=[N+]([O-])c1cc(S(=O)(=O)C(Cl)(Cl)Br)ccc1NC1CCCCC1 | 4 | 1.6 | IC50 [3]: 4.3 µM; Activity (MDA-MB-231): Non-Toxic; inhibition [4]: 20%; inhibition [5]: 20%; Ratio IC50 (Homo sapiens): 10 |
| O=[N+]([O-])c1cc(S(=O)(=O)C(Cl)(Cl)Br)ccc1NCCCc1ccccc1 | 79 | 6 | inhibition [4]: 20%; inhibition [6]: 20%; inhibition [7]: Active; inhibition [8]: Active |
| O=[N+]([O-])c1cc(S(=O)(=O)C(Cl)(Cl)Cl)ccc1NC1CCCCC1 | > 1000 | – | – |
